# Laboratory results taken from BindingDB's records for doi:10.1021/np500803e (Chungbuk National University, 2015).
# Target: Signal transducer and activator of transcription 3 (Homo sapiens, UniProt P40763)
# Assay: Inhibition of IL6-induced STAT3 activation in human Hep3B cells after 12 hrs by luciferase assay
# Outline: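 Hep3B cells stably carrying a pSTAT3-luciferase reporter, 2 × 10^4 cells/well, grown 24 h, then switched to serum-free medium. Stimulated with IL-6 (10 ng/mL) with or without sample for 12 h. Luciferase activity then read. IC50 taken as the mean of triplicate experiments. Stattic and genistein used as positive controls.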
# Chain of Signal transducer and activator of transcription 3 (P40763 whole entry): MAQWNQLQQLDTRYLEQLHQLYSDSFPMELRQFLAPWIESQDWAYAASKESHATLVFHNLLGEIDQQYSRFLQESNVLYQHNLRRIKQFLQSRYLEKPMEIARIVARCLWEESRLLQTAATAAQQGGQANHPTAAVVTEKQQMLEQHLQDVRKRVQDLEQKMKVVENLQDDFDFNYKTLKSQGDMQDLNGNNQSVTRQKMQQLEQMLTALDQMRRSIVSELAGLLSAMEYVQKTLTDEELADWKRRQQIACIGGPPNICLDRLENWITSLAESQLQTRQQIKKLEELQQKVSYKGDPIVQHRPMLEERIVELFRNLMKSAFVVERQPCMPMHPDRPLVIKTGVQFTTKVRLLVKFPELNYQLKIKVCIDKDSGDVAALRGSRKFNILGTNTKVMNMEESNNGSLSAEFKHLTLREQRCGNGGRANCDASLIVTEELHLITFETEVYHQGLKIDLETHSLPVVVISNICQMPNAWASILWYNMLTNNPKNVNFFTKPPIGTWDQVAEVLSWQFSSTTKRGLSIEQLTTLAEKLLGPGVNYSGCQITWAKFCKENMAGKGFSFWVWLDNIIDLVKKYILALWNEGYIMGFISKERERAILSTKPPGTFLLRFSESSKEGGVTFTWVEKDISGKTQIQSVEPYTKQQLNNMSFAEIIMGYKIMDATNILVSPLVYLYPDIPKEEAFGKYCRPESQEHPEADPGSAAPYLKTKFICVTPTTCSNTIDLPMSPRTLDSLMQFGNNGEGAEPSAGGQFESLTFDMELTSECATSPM
row,SMILES,IC50
1,C=C(C)C(=O)CC[C@](C)(O[C@@H]1O[C@H](CO[C@@H]2O[C@@H](C)[C@H](O)[C@@H](O)[C@H]2O)[C@@H](O)[C@H](O)[C@H]1O)[C@H]1CC[C@]2(C)[C@@H]1[C@H](O)C[C@@H]1[C@@]3(C)C[C@@H](O)[C@H](O[C@@H]4O[C@H](CO)[C@@H](O)[C@H](O)[C@H]4O[C@@H]4O[C@H](CO)[C@@H](O)[C@H](O)[C@H]4O)C(C)(C)[C@@H]3CC[C@]12C,19.2 µM
2,CC(C)(/C=C/C[C@](C)(O[C@@H]1O[C@H](CO[C@@H]2O[C@H](CO)[C@@H](O)[C@H](O)[C@H]2O)[C@@H](O)[C@H](O)[C@H]1O)[C@H]1CC[C@]2(C)[C@@H]1[C@H](O)C[C@@H]1[C@@]3(C)C[C@@H](O)[C@H](O)C(C)(C)[C@@H]3CC[C@]12C)OO,> 30 µM
3,C[C@@H]1O[C@@H](OC[C@H]2O[C@@H](O[C@@](C)(C/C=C/C(C)(C)OO)[C@H]3CC[C@]4(C)[C@@H]3[C@H](O)C[C@@H]3[C@@]5(C)C[C@@H](O)[C@H](O[C@@H]6O[C@H](CO)[C@@H](O)[C@H](O)[C@H]6O[C@@H]6O[C@H](CO)[C@@H](O)[C@H](O)[C@H]6O)C(C)(C)[C@@H]5CC[C@]34C)[C@H](O)[C@@H](O)[C@@H]2O)[C@H](O)[C@H](O)[C@H]1O,> 30 µM
4,CC(C)(/C=C/C[C@](C)(O[C@@H]1O[C@H](CO)[C@@H](O)[C@H](O)[C@H]1O)[C@H]1CC[C@]2(C)[C@@H]1[C@H](O)C[C@@H]1[C@@]3(C)C[C@@H](O)[C@H](O[C@@H]4O[C@H](CO)[C@@H](O)[C@H](O)[C@H]4O[C@@H]4O[C@H](CO)[C@@H](O)[C@H](O)[C@H]4O)C(C)(C)[C@@H]3CC[C@]12C)OO,> 30 µM
5,CC(C)/C=C/C[C@](C)(O[C@@H]1O[C@H](CO[C@@H]2O[C@@H](C)[C@H](O)[C@@H](O)[C@H]2O)[C@@H](O)[C@H](O)[C@H]1O)[C@H]1CC[C@]2(C)[C@@H]1[C@H](O)C[C@@H]1[C@@]3(C)C[C@@H](O)[C@H](O[C@@H]4O[C@H](CO)[C@@H](O)[C@H](O)[C@H]4O[C@@H]4O[C@H](CO)[C@@H](O)[C@H](O)[C@H]4O)C(C)(C)[C@@H]3CC[C@]12C,> 30 µM
6,C[C@@H]1O[C@@H](OC[C@H]2O[C@@H](O[C@@](C)(C/C=C/C(C)(C)O)[C@H]3CC[C@]4(C)[C@@H]3[C@H](O)C[C@@H]3[C@@]5(C)C[C@@H](O)[C@H](O[C@@H]6O[C@H](CO)[C@@H](O)[C@H](O)[C@H]6O)C(C)(C)[C@@H]5CC[C@]34C)[C@H](O)[C@@H](O)[C@@H]2O)[C@H](O)[C@H](O)[C@H]1O,17.1 µM
7,CC(C)/C=C/C[C@](C)(O[C@@H]1O[C@H](CO[C@@H]2O[C@@H](C)[C@H](O)[C@@H](O)[C@H]2O)[C@@H](O)[C@H](O)[C@H]1O)[C@H]1CC[C@]2(C)[C@@H]1[C@H](O)C[C@@H]1[C@@]3(C)C[C@@H](O)[C@H](O[C@@H]4O[C@H](CO)[C@@H](O)[C@H](O)[C@H]4O)C(C)(C)[C@@H]3CC[C@]12C,17.6 µM

# The next compounds have a lower IC50 than those just listed; values first:
row,IC50,SMILES
1,0.27 µM,C=C(C)C(=O)CC[C@](C)(O[C@@H]1O[C@H](CO[C@@H]2O[C@H](CO)[C@@H](O)[C@H](O)[C@H]2O)[C@@H](O)[C@H](O)[C@H]1O)[C@H]1CC[C@]2(C)[C@@H]1[C@H](O)C[C@@H]1[C@@]3(C)C[C@@H](O)[C@H](O)C(C)(C)[C@@H]3CC[C@]12C
2,0.59 µM,C=C(C)C(=O)CC[C@](C)(O[C@@H]1O[C@H](CO[C@@H]2O[C@@H](C)[C@H](O)[C@@H](O)[C@H]2O)[C@@H](O)[C@H](O)[C@H]1O)[C@H]1CC[C@]2(C)[C@@H]1[C@H](O)C[C@@H]1[C@@]3(C)C[C@@H](O)[C@H](O)C(C)(C)[C@@H]3CC[C@]12C
3,4 µM,CC(C)/C=C/C[C@](C)(O[C@@H]1O[C@H](CO[C@@H]2O[C@@H](C)[C@H](O)[C@@H](O)[C@H]2O)[C@@H](O)[C@H](O)[C@H]1O)[C@H]1CC[C@]2(C)[C@@H]1[C@H](O)C[C@@H]1[C@@]3(C)CC[C@H](O[C@@H]4O[C@H](CO)[C@@H](O)[C@H](O)[C@H]4O[C@@H]4O[C@H](CO)[C@@H](O)[C@H](O)[C@H]4O)C(C)(C)[C@@H]3CC[C@]12C
4,0.5 µM,CC(C)/C=C/C[C@](C)(O[C@@H]1O[C@H](CO[C@@H]2O[C@@H](C)[C@H](O)[C@@H](O)[C@H]2O)[C@@H](O)[C@H](O)[C@H]1O)[C@H]1CC[C@]2(C)[C@@H]1[C@H](O)C[C@@H]1[C@@]3(C)C[C@@H](O)[C@H](O)C(C)(C)[C@@H]3CC[C@]12C
